Source: ChEMBL document CHEMBL3779771, “Chiral Dihydrobenzofuran Acids Show Potent Retinoid X Receptor-Nuclear Receptor Related 1 Protein Dimer Activation” (J Med Chem, 2016)
Active and inactive are the calls of the source. No cut-off for these calls is given here.

Columns and labels:
[1] = biological target: T1, Retinoic acid receptor RXR-alpha (Homo sapiens, UniProt P19793); assay: (§1) Agonist activity at histidine-tagged ligand binding domain of human RXRalpha expressed in Escherichia coli BL21 (DE3) by luciferase reporter gene assay
T1 sequence (P19793 whole entry): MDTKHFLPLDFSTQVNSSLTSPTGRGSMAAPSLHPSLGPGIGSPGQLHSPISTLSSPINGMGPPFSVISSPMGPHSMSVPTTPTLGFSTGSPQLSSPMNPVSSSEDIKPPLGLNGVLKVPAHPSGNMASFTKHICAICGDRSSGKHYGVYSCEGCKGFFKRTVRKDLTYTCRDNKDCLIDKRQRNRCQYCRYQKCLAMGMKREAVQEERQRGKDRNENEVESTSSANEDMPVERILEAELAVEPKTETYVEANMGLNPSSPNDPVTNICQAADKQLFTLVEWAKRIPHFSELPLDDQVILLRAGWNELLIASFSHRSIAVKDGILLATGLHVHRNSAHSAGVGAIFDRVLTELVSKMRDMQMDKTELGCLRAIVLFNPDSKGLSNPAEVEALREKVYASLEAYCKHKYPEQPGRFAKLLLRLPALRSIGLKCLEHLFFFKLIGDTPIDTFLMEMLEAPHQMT

[2] = biological target: Retinoic acid receptor (Homo sapiens) (UniProt P13631+P10826+P10276); assay: Activation of RAR (unknown origin); format: protein assay
[3] = biological target: T2, Estrogen receptor (Homo sapiens) (UniProt P03372); assay: Activation of estrogen receptor (unknown origin)
T2 sequence (whole entry): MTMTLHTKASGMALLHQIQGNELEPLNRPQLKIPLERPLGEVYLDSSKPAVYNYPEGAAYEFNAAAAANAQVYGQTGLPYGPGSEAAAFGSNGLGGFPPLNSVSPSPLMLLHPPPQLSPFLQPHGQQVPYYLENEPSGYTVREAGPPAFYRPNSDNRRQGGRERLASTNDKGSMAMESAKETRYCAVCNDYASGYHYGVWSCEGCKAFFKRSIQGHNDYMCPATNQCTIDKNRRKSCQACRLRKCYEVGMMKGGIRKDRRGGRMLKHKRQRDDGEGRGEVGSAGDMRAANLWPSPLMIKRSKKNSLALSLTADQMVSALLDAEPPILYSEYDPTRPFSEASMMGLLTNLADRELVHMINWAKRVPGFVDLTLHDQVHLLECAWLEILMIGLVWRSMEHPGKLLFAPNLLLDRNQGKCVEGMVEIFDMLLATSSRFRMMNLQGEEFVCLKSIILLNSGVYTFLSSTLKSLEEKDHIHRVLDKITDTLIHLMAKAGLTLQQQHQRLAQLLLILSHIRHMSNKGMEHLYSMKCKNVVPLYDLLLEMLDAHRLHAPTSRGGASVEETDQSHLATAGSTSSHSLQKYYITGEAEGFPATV

[4] = biological target: T3, Retinoic acid receptor RXR-alpha (Homo sapiens) (UniProt P19793); assay: Agonist activity at histidine-tagged ligand binding domain of human RXRalpha expressed in Escherichia coli BL21 (DE3) by luciferase reporter gene assay relative to bexarotene
T3 sequence (whole entry): T1 sequence (P19793 whole entry)

[5] = biological target: T3, Retinoic acid receptor RXR-alpha (Homo sapiens); assay: as §1
Homo sapiens = species: Homo sapiens; assay: Selectivity ratio of EC50 for Renilla luciferase/GFP2-tagged RXRalpha homodimer (unknown origin) to EC50 for Renilla luciferase/GFP2-tagged RXRalpha/Nurr1 (unknown origin)
[6] = biological target: T1, Retinoic acid receptor RXR-alpha; assay: Agonist activity at Renilla luciferase/GFP2-tagged RXRalpha homodimer (unknown origin) expressed in HEK293T cells by BRET2 assay; format: cell-based, HEK-293T
[7] = biological target: T4, Nuclear receptor subfamily 4 group A member 2/Retinoic acid receptor RXR-alpha (Homo sapiens, UniProt P19793+P43354); assay: Agonist activity at Renilla luciferase/GFP2-tagged RXRalpha/Nurr1 (unknown origin) expressed in HEK293T cells by BRET2 assay relative to bexarotene; format: cell-based; conditions: HEK-293T
Summary of the method: (§2)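 BRET2 assay with RXR and Nurr1 receptors tagged with GFP and Renilla luciferase, run in whole cells. Potency is given as pEC50, the negative log of molar EC50. Agonist efficacy is expressed relative to bexarotene, set at 100%. Values are mean ± SD of at least three independent experiments.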

[8] = biological target: T4, Nuclear receptor subfamily 4 group A member 2/Retinoic acid receptor RXR-alpha; assay: Agonist activity at Renilla luciferase/GFP2-tagged RXRalpha/Nurr1 (unknown origin) expressed in HEK293T cells by BRET2 assay; format: cell-based, HEK-293T
[9] = biological target: T3, Retinoic acid receptor RXR-alpha (Homo sapiens); assay: Agonist activity at Renilla luciferase/GFP2-tagged RXRalpha homodimer (unknown origin) expressed in HEK293T cells by BRET2 assay relative to bexarotene; format: cell-based; conditions: HEK-293T; summary of the method: as §2

Retinoic acid receptor (Homo sapiens), sequence (P10276 whole entry, looked up): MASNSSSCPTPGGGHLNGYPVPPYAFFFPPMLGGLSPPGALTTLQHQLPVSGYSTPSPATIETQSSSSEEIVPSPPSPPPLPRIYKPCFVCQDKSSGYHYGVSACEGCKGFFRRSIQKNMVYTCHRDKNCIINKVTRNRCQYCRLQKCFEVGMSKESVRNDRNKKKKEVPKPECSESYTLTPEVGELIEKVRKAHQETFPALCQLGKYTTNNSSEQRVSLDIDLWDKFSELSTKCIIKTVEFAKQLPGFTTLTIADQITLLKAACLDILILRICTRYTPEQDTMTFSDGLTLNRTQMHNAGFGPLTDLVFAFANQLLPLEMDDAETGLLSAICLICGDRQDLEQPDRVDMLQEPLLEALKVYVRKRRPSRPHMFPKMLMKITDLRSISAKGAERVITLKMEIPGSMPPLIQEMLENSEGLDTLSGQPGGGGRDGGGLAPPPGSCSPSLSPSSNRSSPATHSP
Retinoic acid receptor (Homo sapiens), sequence (P10826 whole entry, looked up): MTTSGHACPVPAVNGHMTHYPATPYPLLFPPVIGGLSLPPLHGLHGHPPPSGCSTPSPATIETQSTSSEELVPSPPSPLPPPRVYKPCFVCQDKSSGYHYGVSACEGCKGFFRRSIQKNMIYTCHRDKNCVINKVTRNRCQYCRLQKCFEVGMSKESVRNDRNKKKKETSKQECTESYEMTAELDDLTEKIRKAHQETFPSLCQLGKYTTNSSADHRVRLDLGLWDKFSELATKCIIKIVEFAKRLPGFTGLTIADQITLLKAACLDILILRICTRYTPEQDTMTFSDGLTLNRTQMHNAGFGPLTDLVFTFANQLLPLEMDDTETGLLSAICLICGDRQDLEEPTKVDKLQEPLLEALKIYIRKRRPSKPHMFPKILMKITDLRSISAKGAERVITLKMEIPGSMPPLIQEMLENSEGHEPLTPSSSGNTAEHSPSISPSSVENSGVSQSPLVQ
Retinoic acid receptor (Homo sapiens), sequence (P13631 whole entry, looked up): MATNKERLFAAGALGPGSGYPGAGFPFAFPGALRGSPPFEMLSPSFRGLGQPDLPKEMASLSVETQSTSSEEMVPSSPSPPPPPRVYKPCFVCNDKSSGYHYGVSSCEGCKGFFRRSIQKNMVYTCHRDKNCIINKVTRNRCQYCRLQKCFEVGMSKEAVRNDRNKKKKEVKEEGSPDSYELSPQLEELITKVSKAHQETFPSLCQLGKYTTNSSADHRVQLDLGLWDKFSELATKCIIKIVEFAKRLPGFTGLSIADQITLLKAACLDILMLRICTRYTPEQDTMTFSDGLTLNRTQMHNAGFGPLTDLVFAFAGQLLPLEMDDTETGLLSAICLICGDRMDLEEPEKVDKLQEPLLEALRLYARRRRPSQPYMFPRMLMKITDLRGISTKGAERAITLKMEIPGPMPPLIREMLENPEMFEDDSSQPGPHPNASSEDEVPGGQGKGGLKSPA
T4 sequence (P43354 whole entry, one chain of several): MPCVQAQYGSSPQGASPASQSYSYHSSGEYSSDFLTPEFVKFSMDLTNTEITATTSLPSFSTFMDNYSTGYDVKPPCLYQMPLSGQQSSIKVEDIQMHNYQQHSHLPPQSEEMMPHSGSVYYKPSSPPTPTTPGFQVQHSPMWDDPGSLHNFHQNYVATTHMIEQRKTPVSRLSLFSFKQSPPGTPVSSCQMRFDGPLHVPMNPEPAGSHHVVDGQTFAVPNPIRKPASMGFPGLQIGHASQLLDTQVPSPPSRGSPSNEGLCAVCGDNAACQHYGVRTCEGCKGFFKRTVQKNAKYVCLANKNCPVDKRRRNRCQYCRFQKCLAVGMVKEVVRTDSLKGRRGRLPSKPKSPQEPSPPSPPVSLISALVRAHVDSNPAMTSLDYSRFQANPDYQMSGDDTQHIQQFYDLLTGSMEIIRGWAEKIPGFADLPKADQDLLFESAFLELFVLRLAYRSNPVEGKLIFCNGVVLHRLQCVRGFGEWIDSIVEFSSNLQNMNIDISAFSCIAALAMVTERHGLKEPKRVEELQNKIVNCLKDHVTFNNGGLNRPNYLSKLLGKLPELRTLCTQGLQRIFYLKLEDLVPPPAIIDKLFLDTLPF

Row | Structure (SMILES) | EC50 [1] | Activity [2] | Activity [3] | Efficacy [4] | pEC50 [5] | Ratio EC50 (Homo sapiens) | EC50 [6] | Efficacy [7] | EC50 [8] | Efficacy [9]
1 | CC1(C)CCC(C)(C)c2cc3c(cc21)OC1CCCCC31c1ccc(C(=O)O)cc1 (racemic) | 50.1 nM | inactive | inactive | 96% |  |  |  |  |  | 
2 | CC1(C)CCC(C)(C)c2cc3c(cc21)OC1CCCCC31c1ccc(C(=O)O)c(F)c1 (racemic) | 50.1 nM | inactive | inactive | 88% |  |  |  |  |  | 
3 | CC1(C)CCC(C)(C)c2cc3c(cc21)OC1CCCCC31c1ccc(O)cc1 (racemic) |  |  |  |  | inactive |  |  |  |  | 
4 | CC1(C)CCC(C)(C)c2cc3c(cc21)O[C@@H]1CCC[C@]31c1ccc(C(=O)O)cc1 | 6.31 nM |  |  | 119% |  | 3 | 25.1 nM | 111% | 12.6 nM | 85%
5 | CC1(C)CCC(C)(C)c2cc3c(cc21)O[C@H]1CCCCC[C@@]31c1ccc(C(=O)O)cc1 (racemic) | 126 nM | inactive | inactive | 47% |  |  |  |  |  | 
6 | CC1(C)CCC(C)(C)c2cc3c(cc21)O[C@H]1CCC[C@@]31c1ccc(C(=O)O)cc1 | 1000 nM |  |  | 59% |  |  |  | 49% | 501 nM | inactive
7 | CC1(C)CCC(C)(C)c2cc3c(cc21)O[C@@H]1CCCC[C@]31c1ccc(C(=O)O)cc1 | 20 nM |  |  | 94% |  |  | 15.8 nM | 96% | 12.6 nM | 80%
8 | CC1(C)CCC(C)(C)c2cc3c(cc21)O[C@H]1CCCCC[C@]31c1ccc(C(=O)O)cc1 (racemic) |  |  |  |  | inactive |  |  |  |  | 
9 | CC1(C)CCC(C)(C)c2cc3c(cc21)OC1CCCC31c1ccc(C(=O)O)cc1 (racemic) | 25.1 nM | inactive | inactive | 65% |  |  |  |  |  | 
10 | CC1(C)CCC(C)(C)c2cc3c(cc21)O[C@H]1CCCC[C@@]31c1ccc(C(=O)O)cc1 |  |  |  |  | inactive |  |  | 92% | > 3160 nM | inactive
